# Screening results from PubChem.
# NSD2 inh – NSD2 histone methyltransferase inhibitors, primary screen, biochemical, AlphaScreen, single concentration, set 2; Histone-lysine N-methyltransferase NSD2 (Homo sapiens), O96028; NSD2 peptide methylation, 120 min; inhibition, % at 12.5 µM; 310,000 tested, 0.54% active; AID 743445, 2014; in the data active means inhibition above about 50%
# RAD54 inh – inhibitors of human RAD54 branch migration, primary screen, biochemical, fluorescence, single point; DNA repair and recombination protein RAD54-like (Homo sapiens), Q92698; RAD54 Holliday junction branch migration, FAM/BHQ fluorescence; inhibition, % at 10.4 µM; 360,000 tested, 0.14% active; AID 602329, 2012;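 active means mean normalized replicate activity at least 40 and at least half of replicates scoring 40 or more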;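 further: 0% = median of neutral control wells and 100% = median of positive control wells; inhibitors cause a drop in the FAM fluorescence signal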
# RAD52 inh – RAD52 DNA annealing inhibitors, primary screen, biochemical, FRET, single point, set 2; DNA repair protein RAD52 homolog (Homo sapiens), P43351; inhibition, % at 18.7 µM; recombinant RAD52 DNA annealing, FRET fluorescence; 360,000 tested, 0.46% active;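 active means every replicate showing at least 50% inhibition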
# Target sequence (P43351 whole entry, looked up): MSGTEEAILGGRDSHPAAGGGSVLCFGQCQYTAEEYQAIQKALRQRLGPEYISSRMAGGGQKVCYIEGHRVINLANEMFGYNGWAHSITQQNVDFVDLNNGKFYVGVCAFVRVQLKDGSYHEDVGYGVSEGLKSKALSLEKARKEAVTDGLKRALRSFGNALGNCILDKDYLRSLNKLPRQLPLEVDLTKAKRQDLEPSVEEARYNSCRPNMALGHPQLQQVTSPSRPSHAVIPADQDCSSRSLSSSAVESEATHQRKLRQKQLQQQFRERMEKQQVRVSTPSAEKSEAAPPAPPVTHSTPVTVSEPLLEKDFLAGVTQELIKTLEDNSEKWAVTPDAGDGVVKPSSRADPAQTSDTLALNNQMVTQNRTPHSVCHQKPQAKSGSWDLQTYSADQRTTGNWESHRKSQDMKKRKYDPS
# AF4-AF9 inh – inhibitors of AF4 peptide binding to AF9, primary screen, biochemical, AlphaScreen, biotin-AF4 peptide, FLAG-AF9, single point | inhibition, % at 10 µM | 350,000 tested, 0.47% active | AID 651704, 2012;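 active means every replicate reaching a set inhibition limit, whatever the replicate mean, cut at about 25% in these data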;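 further: 0% = plate neutral control median and 100% = total signal loss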
# FN deposition inh – inhibitors of fibronectin matrix deposition, primary screen, AH1F cells, Alexa488-fibronectin fluorescence, plate reader. AH1F fibroblasts, overnight. AID 743247, 2014. inhibition, % at 12.6 µM. 350,000 tested, 0.086% active;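 active means mean inhibition across replicates of 30% or more, regardless of how many single replicates reach that level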;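 further: positive control wells lacked labelled fibronectin entirely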
#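 Assay system: AH1F fibroblasts / Quantity: 10000 cells per well / Medium: DMEM plus 2% serum, read in PBS / Reagent: labelled fibronectin 24 nM / Dosing: single dose, pinned / Times: 1 h cell attachment, overnight exposure to compound and label / Signal: fluorescence, ex 485 nm, em 525 nm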
# Glyco luc inh – increase of ERlucT glycosylation luciferase signal, primary screen, N-linked glycosylation inhibitor project, D54 ERlucT cells, luminescence, set 2 | D54 ERlucT glycosylation luciferase reporter, 24 h; percent of 100 nM tunicamycin response | reporter increase, % at 12.5 µM | 360,000 tested, 0.23% active;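 active means mean luciferase reporter signal, scaled so untreated is 0 and the glycosylation-blocking control 100, at or above a set limit in every replicate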;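 further: luciferase carries N-glycosylation sites so blocking glycosylation raises the light; 0% = median of neutral control wells and 100% = median of 100 nM tunicamycin wells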
# AlphaScreen art – AlphaScreen signal interference with preloaded methylated product, dose response, artefact control for NSD2 inhibitor project, biochemical, cherry-picked samples | shares compounds with NSD2 inh | AlphaScreen artifact counterscreen, preloaded methylated H4 peptide | AC35, µM (top dose mostly 10 µM), inactives show at the top dose activity change, negative = signal loss | 1,500 tested, 9.4% active | AID 1053174, 2014; call rule not given here
# Numbers without * were called inactive; / = no result given. In the library only some 1.2% were active in any assay of this set; here they are far more common.
SMILES,NSD2 inh,RAD54 inh,RAD52 inh,AF4-AF9 inh,FN deposition inh,Glyco luc inh,AlphaScreen art
CCOC(=O)c1ccc(N=c2scc(C)n2CC)cc1,51*,-7,-10,26*,14,-12,-12%
N#Cc1cc(-c2ccccc2)cnc1Sc1ccc(Cl)cc1,112*,-2,/,/,-6,-2,7%
CCn1c(CNC(=O)Cc2ccc(OC)cc2)nnc1SCC(=O)c1ccccc1,0,/,-17,-10,7,-1,/
CCOC(=O)CCCCC(=O)c1[nH]c(=O)[nH]c1CSc1nc(C)cc(C)n1,/,4,/,/,/,2,/
Nc1ncnc(N)c1N=Nc1ccccc1,1,-9,-12,-2,12,-15,/
CNC[C@@H]1Oc2ccc(N)cc2C(=O)N([C@H](C)CO)C[C@H]1C,/,-28,-12,2,-14,/,/
C[C@@H]1CN([C@H](C)CO)C(=O)c2cc(Br)cnc2O[C@H]1CN(C)Cc1ccncc1,/,-6,13,-6,-6,/,/
CCN(CC)C(=O)COC(=O)C1=NN(c2cc(C)ccc2C)C(=O)CC1,59*,-12,-15,-3,3,6,-5%
Cc1nc(-[n+]2nc(-c3ccncc3)nn2-c2ccccc2)sc1C,69*,/,43,22,-1,-6,2.1µM*
COc1ccccc1C(=O)N/C(=C\c1ccc(Br)cc1)C(=O)NCC(=O)O,-2,/,-10,2,-2,0,/
COc1ccc(NC(=O)CN(C)S(=O)(=O)c2ccc(C)cc2)c([N+](=O)[O-])c1,67*,/,-92,2,3,0,-4%
COc1ccc2c3c(n(C)c2c1)[C@@H](CO)N(C(=O)C1CC1)CC31CN(Cc2ccccc2OC)C1,/,/,24,24,2,/,/
CCNC(=S)Nc1cc(OC)c(NC(=O)c2ccco2)cc1OC,-1,7,-6,-1,-15,0,/
Cc1cc(F)c(F)c(C(=O)N2C(C)CCCC2C)c1Cl (centres undefined),58*,/,-8,-1,-31,-1,2%
Cc1noc(C)c1NC(=O)Nc1cccc2c1O[C@@H](CN(C)C(=O)NC(C)C)[C@H](C)CN([C@H](C)CO)C2=O,/,0,2,-1,/,/,/
CCOC(=O)CCCCC(=O)c1[nH]c(=O)[nH]c1CSc1nc(C)cc(=O)[nH]1,106*,-16,-15,0,/,0,-9%
CCOC(=O)CNC(=O)N1CCC(CCC(=O)N(C)Cc2ccccc2)CC1,65*,-12,6,-4,2,1,4%
COC(=O)c1ccc(-c2ccc(C(c3c(C)[nH][nH]c3=O)c3c(C)[nH][nH]c3=O)o2)cc1,53*,/,-10,3,0,4,-1%
COc1ccccc1NC(=O)C(C)OC(=O)CCNS(=O)(=O)c1ccc(C)c(C)c1 (centres undefined),-1,0,2,1,-7,0,/
CCCNC(=O)Nc1ccc2c(c1)C(=O)N(C)C[C@H](OC)[C@@H](C)CN(Cc1ccncc1)[C@H](C)CO2,/,/,/,/,-6,/,/
O=C(COc1ccccc1O)NCCN1CCOCC1,52*,0,2,-2,9,-2,2%
C[C@@H]1CCCCO[C@@H](CN(C)Cc2ccncc2)[C@H](C)CN([C@@H](C)CO)C(=O)c2cc(NC(=O)NC3CCCCC3)ccc2O1,/,-3,11,0,0,/,/
CCOC(=O)c1cc(NC(=O)CN2CCCC2)cc(C(=O)OCC)c1,96*,-3,-27,2,-1,0,-4%
COC1=C(c2ccccc2)C(=O)c2ccccc2C1=O,81*,/,/,/,3,4,-1%
COc1cc(C(=O)NC2CCCc3ccccc32)cc(OC)c1OC (centres undefined),102*,9,-4,2,1,9,-4%
SMILES,NSD2 inh,RAD54 inh,RAD52 inh,AF4-AF9 inh,FN deposition inh,Glyco luc inh,AlphaScreen art
CC(=O)N(C)C[C@@H]1Oc2ccc(N(C)C)cc2C(=O)N(C)C[C@H]1C,/,/,/,/,-13,/,/
Nc1nonc1C(=O)N/N=C/c1cc2c(cc1[N+](=O)[O-])OCO2,113*,3,0,0,2,0,-1%
O=C(C[C@@H]1C[C@H]2c3cc(NC(=O)c4ccc5c(c4)OCO5)ccc3O[C@H]2[C@H](CO)O1)NCc1cccc(F)c1,/,-3,-27,-4,9,/,/
COc1ccc(S(=O)(=O)N(C)C[C@H]2Oc3ccc(NC(=O)Cc4cn(C)c5ccccc45)cc3C(=O)N([C@H](C)CO)C[C@H]2C)cc1,/,1,-30,0,-12,/,/
CC(=O)c1cccc(N=Nc2c(C)[nH]c3ccccc23)c1,4,/,/,/,2,0,/
C[C@@H]1CCCCO[C@@H](CN(C)Cc2ccc(Cl)c(Cl)c2)[C@@H](C)CN([C@@H](C)CO)C(=O)c2cc(NC(=O)C3CCCCC3)ccc2O1,/,-6,-13,2,/,/,/
CC(=O)c1cccc(N(CC(=O)NCCc2ccccc2)C(=O)c2csnn2)c1,-1,8,-6,-11,3,3,/
Cn1c(=O)cc(SCC(=O)N2CCOCC2)c2ccc(Cl)cc21,55*,-10,/,/,-13,3,0%
O=C1CC(N2CCOCC2)=NN1c1ccc([N+](=O)[O-])cc1,110*,/,-14,3,-1,0,0%
COc1ccc(S(=O)(=O)Nc2ccc3c(c2)CC(=O)N([C@H](C)CO)C[C@H](C)[C@@H](CN(C)C(=O)Nc2ccccc2)O3)cc1,/,-1,-1,0,/,/,/
Cc1ccc(S(=O)(=O)N2CCN(C(=O)C(F)(F)F)C2c2ccc(N(C)C)cc2)cc1 (centres undefined),122*,0,-21,0,9,1,-3%
C[C@H](CO)N1C[C@H](C)[C@H](CN(C)Cc2ccncc2)Oc2ccc(NC(=O)c3ccncc3)cc2C1=O,/,8,9,-6,/,/,/
Cn1c2ccc(F)cc2c2nnc(SCCN3CCCCC3)nc21,0,/,8,0,0,11,/
COc1cc(NC(C)CCCN)c2ncccc2c1Oc1ccccc1 (centres undefined),63*,/,/,/,-3,-4,-1%
